We go through 2 molecules from ChEMBL document CHEMBL2016466, “Design, synthesis, and biological evaluation of new diaminoquinazolines as β-catenin/Tcf4 pathway inhibitors” (J Med Chem, 2012).

Series [1] relates to HCT-116. Put plainly: Growth inhibition of human HCT116 cells assessed as viable cells after 3 days using resazurin by […] assay. The series is classed as functional, cell-based. The note with it: HCT-116, 72 h. Summed up: (§1)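 Cells grown in RPMI 1640 + 10% FBS + penicillin/streptomycin, trypsinized and seeded at 2 × 10³ cells/well. Compound added 24 h later as a concentration curve starting at 10 μg/mL with nine further 2-fold dilutions. After 3 days of exposure, viability was read with CellTiter-Blue (resazurin to resorufin). IC50 is the average of three separate experiments.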
Background: Resazurin is reduced to fluorescent resorufin, in cell work by metabolically active cells.

Series [2] relates to SW480. In words: Growth inhibition of human SW480 cells assessed as viable cells after 3 days using resazurin by […] assay. To be noted: SW480, 72 h. In kind it is functional, cell-based. Summed up: as §1
Series [3] can be described thus: Solubility of the compound in water. In kind it is physicochemical. To be noted: buffer.
In series [4] the target is TCF4/beta-catenin (Homo sapiens, UniProt P35222+Q9NQB0). Put plainly: Inhibition of beta-catenin/TCF4 pathway expressed in HCT116 cells containing delta45S mutant after 24 hrs by luciferase reporter gene assay. The series is classed as cell-based. To be noted: hct-116. Summed up:
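HCT116 cells at 1 × 10⁴/well, cotransfected with 50 ng TOP-FLASH reporter (Tcf4 binding sites) and 50 ng pTK-β-gal as internal control. At 4 h post-transfection, fresh medium with compound at various concentrations was added. Firefly luciferase was read 24 h after compound addition, normalized to β-galactosidase and expressed as a percentage of control luciferase activity.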

A short description of series [5]: Ratio of IC50 for human HCT116 cells to IC50 for […]/TCF4 pathway expressed in HCT116 cells. In kind it is cell-based. The note with it: HCT-116.

Structures are written as SMILES.

Chain of TCF4/beta-catenin (P35222 2-781 limits assumed, stated change not applied): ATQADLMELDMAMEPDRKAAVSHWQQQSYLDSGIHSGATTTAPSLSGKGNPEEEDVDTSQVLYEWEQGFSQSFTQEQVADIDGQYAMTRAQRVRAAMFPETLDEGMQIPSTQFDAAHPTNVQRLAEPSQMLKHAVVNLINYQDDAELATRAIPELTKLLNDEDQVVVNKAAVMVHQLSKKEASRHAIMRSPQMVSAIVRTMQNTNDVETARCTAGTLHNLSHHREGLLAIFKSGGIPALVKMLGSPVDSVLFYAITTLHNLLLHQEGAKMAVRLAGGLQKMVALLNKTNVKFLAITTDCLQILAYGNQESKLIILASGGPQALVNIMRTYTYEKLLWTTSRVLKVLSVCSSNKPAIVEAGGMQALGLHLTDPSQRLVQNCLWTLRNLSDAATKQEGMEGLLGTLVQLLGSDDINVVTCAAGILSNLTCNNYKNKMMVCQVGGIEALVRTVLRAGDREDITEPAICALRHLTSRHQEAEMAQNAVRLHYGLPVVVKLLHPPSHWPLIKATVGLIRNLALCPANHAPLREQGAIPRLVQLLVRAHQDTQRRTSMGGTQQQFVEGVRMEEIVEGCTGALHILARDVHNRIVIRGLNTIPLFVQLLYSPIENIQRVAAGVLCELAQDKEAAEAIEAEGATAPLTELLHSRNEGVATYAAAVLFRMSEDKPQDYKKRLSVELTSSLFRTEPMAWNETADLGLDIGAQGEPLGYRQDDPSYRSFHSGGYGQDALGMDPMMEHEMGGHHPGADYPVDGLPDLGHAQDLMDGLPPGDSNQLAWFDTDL
Chain of TCF4/beta-catenin (Q9NQB0 whole entry, stated change not applied): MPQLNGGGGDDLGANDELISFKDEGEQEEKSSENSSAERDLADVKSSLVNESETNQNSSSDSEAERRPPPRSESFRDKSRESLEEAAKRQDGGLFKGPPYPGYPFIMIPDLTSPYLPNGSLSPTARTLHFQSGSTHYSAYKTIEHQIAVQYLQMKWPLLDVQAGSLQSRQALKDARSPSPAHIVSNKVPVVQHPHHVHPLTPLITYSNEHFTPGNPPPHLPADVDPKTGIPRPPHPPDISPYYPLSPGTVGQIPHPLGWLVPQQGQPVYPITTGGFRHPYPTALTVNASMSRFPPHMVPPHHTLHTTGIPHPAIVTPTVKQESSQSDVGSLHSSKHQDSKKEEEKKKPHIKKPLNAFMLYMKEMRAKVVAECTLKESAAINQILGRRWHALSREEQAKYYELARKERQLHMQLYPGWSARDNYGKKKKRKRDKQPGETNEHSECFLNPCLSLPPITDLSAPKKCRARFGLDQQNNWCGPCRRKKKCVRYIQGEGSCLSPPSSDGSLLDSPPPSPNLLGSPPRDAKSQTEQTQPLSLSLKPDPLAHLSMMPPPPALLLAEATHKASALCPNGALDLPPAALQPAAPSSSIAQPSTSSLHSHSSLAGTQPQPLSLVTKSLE

For the molecule `CCCNc1nc(NCc2ccc(C(=O)Nc3ccc(F)cc3)cc2)c2cc(C)ccc2n1`, the results for the IC50 in series [1] and in series [2] were 1.2 µM and 1.3 µM, respectively. Also, in series [3], the solubility entry is “soluble”.

On to `CNc1nc(NCc2ccc(NC(=O)c3ccc(F)cc3)cc2)c2ccccc2n1`, for which the IC50 (as a rule, the midpoint of a concentration-inhibition curve) in series [4] stood at 3.5 µM; in series [1] it was 1.6 µM; in series [2] it was 2 µM. The Ratio IC50 in series [5] amounted to 2.
